Key:
A3Bctd = A3Bctd (Homo sapiens, UniProt Q9UH17); experiment: Intact protein mass spectrometry; format: binding
Summary of the method: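 Covalent test compound incubated with A3Bctd for 1 h and 3 h at varying molar equivalents of compound over protein, then analysed by intact protein mass spectrometry. Degree of covalent adduction was quantified from the intensity of the adduct mass species.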

UDG = biological target: T1, UDG (Escherichia coli, UniProt P12295); conditions: cited from earlier work
T1 sequence (P12295 1-229): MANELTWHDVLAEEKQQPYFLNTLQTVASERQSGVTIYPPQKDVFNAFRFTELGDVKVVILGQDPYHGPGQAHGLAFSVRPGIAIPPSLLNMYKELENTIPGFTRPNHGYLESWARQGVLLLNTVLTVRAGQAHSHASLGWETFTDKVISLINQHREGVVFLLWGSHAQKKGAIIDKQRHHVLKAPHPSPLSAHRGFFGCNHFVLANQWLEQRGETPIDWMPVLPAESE

Sequence of A3Bctd (Q9UH17 193-382): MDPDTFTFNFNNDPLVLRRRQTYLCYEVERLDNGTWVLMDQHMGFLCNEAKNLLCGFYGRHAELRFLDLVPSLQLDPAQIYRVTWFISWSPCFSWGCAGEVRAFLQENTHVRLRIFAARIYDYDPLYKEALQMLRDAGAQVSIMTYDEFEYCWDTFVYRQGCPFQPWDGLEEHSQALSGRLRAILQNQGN

| Compound | multiple adduction events (in words) (A3Bctd) | inhibition of UDG (in words) (UDG) |
| --- | --- | --- |
| CCC1(O)CCCN(C(=O)c2ccc(-c3ccc(F)c(NC(=O)CCl)c3)cc2)C1 (centres unmarked) [Compound 24] | Multiple adduction events are detected | – |
| O=C(O)C1=CC(=C(c2ccc(O)c(C(=O)O)c2)c2ccc(O)c(C(=O)O)c2)C=CC1=O [MN1, aurintricarboxylic acid] | – | inhibits UDG |
